Published values collected from several papers.
Target: MAP/microtubule affinity-regulating kinase 4 (MARK4, Homo sapiens, UniProt Q96L34)
Residues used in one study (Q96L34 1-752): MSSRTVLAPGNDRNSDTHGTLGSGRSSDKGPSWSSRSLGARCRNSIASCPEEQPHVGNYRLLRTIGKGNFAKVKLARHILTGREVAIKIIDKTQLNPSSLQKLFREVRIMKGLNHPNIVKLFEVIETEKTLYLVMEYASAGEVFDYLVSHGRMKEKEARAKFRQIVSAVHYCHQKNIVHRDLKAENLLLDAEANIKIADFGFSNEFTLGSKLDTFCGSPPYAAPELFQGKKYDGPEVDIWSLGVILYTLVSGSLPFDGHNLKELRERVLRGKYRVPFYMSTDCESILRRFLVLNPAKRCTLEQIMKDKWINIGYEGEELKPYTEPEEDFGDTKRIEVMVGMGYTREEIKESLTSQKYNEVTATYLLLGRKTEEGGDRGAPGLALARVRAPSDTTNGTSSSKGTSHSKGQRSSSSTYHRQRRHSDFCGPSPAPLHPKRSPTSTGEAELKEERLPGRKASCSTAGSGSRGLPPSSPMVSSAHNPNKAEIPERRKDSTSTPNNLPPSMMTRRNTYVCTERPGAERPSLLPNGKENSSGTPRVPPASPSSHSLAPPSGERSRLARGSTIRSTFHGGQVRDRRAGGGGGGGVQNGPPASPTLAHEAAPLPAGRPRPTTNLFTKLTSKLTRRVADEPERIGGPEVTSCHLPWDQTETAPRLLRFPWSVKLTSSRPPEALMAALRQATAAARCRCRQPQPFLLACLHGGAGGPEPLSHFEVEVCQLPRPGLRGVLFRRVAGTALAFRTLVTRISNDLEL

SMILES	assay	conditions	remaining binding [%]
CCCOc1ccc([C@H]2[C@H](C(=O)O)[C@@H](c3ccc4c(c3)OCO4)CN2CC(=O)Nc2c(CC)cccc2CC)cc1	cell-free assay, competition with immobilised ligand	1 µM	97
CNC(=O)[C@@H]1CC[C@@H](n2c(-c3ccc4cnccc4c3)nc3ccc(C(=O)NCc4cccc(C(N)=O)c4)cc32)C1	binding, competition with immobilised ligand	1 µM	98
O=C(NCC1CCOCC1)c1n[nH]cc1NC(=O)c1c(F)cccc1F	binding, competition with immobilised ligand	1 µM	98
c1cnn2ncc(-c3ccnc(N4CCC45COC5)n3)c2c1	binding	1 µM	84
CCN1CCN(Cc2ccc(C(=O)Nc3ccc(C)c(Oc4ccc5c(c4)CC(=O)N5)c3)cc2C(F)(F)F)CC1	binding, competition with immobilised ligand	1 µM	88
CC1CCCN1c1nccc(-c2cnn3ncccc23)n1 (centres unmarked)	binding	1 µM	98
COc1cnc(Nc2cccc(S(N)(=O)=O)c2)nc1N1CCN(c2ccccc2)C(=O)C1	binding, competition with immobilised ligand	1 µM	100
Nc1c(C(=O)NCc2ccc(C(=O)NCCCC3CCCCC3)cc2)cnn1-c1ccccc1	cell-free assay, competition with immobilised ligand	0.1 µM	76
F[C@@H]1CCN(c2nccc(-c3cnn4ncccc34)n2)C1	binding	1 µM	100
O=C1CCc2cc(Nc3cc(OC4CCOCC4)c([N+](=O)[O-])cc3Cl)ccc2N1	cell-free assay, competition with immobilised ligand	1 µM	100
O=C(NCCCN1CCOCC1)c1ccc(Nc2ncc(Cl)c(-c3ccc(Cl)s3)n2)cc1	binding, competition with immobilised ligand	1 µM	24
CN(c1nccc(-c2cnn3ncccc23)n1)C1CC1	binding	1 µM	76
CC(=O)c1c(NS(C)(=O)=O)c2cc(-c3ccc(Cl)cc3)c(-c3ccc(Cl)cc3Cl)nc2n(C)c1=O	cell-free assay, competition with immobilised ligand	1 µM	100
COc1ncc2cc3ccccc3nc2c1C#N	cell-free assay, competition with immobilised ligand	5 µM	64
COc1cc(-c2cn(C3CCc4ccccc4N(CC(F)(F)F)C3=O)nn2)ccc1-n1ccc(C)n1 (centres unmarked)	cell-free assay, competition with immobilised ligand	1 µM	100
Cc1cnc(Nc2ccc(C(=O)N3CCC(N4CCCC4)CC3)cc2)nc1-c1cc2ccccc2s1	binding, competition with immobilised ligand	1 µM	35
CN(C)c1nccc(-c2cnc3ncccn23)n1	binding	1 µM	93
O=C(c1ccc(Nc2ncc(Cl)c(-c3ccc(Cl)s3)n2)cc1)N1CCC(N2CCCC2)CC1	binding, competition with immobilised ligand	1 µM	23
O=C(O)c1cc(-c2ccc(C3CCNCC3)cc2)c2ccc(-c3ccc(C(F)(F)F)cc3)cc2c1	cell-free assay, competition with immobilised ligand	1 µM	100
C[C@@H]1CCN(c2nccc(-c3cnn4ncccc34)n2)C1	binding	1 µM	100
